# System: Mus musculus
# Assay: Antiarrhythmic activity in chloroform induced ventricular arrhythmia in mice, 15 min before exposure to chloroform intraperitoneal administration
# Type: functional, Heart
# Method in brief: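 Female ICR mice (20-25 g) dosed ip; 15 min later placed 2 min in 2-L glass chamber saturated with chloroform vapor (150 mL chloroform warmed at 33 °C). Chest opened, ventricular ECG recorded 1 min via silver electrodes. Dose judged effective if ventricular rate <400 bpm just after thoracotomy; 3-10 mice per dose level; ED50 for protection from ventricular tachycardia calculated.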
# [1] = Mus musculus, Heart, ip, read-out: ED50
Compound,ED50 [1],ED50
N[C@@H]1Cc2c3n(c4ccc(O)cc24)C(=O)C[C@@]2(Cc4ccccc4)CCC[C@@H]1[C@@H]32,> 40 mg/kg,
N[C@@H]1Cc2c3n(c4cccc(O)c24)C(=O)C[C@@]2(CCc4ccccc4)CCC[C@@H]1[C@@H]32,> 40 mg/kg,
N[C@@H]1Cc2c3n(c4ccccc24)C(=O)CC[C@H]3C1.O=C(O)/C=C/C(=O)O,> 40 mg/kg,
CC[C@@]12CCC[C@H]3[C@H](N)Cc4c(n(c5cc(O)c(O)cc45)C(=O)C1)[C@H]32.Cl,7 mg/kg,
Cl.N[C@@H]1Cc2c3n(c4cc(O)c(O)cc24)C(=O)C[C@H]2CCC[C@@H]1[C@@H]32,> 40 mg/kg,
CC(C)[C@@]12CCC[C@H]3[C@H](N)Cc4c(n(c5ccc(O)cc45)C(=O)C1)[C@H]32,8.4 mg/kg,
CC(C)N(CCC(C(N)=O)(c1ccccc1)c1ccccn1)C(C)C (configuration not stated) [DISOPYRAMIDE],11.8 mg/kg,
CC[C@]12CCC[C@@H]3[C@H]1c1c(c4cc(O)ccc4n1C(=O)C2)C[C@H]3C(=O)OCCN1CCN(C)CC1,34 mg/kg,
N[C@@H]1Cc2c3n(c4ccccc24)C(=O)C[C@H]2CC[C@@H]1[C@@H]32.O=C(O)/C=C/C(=O)O,40 mg/kg,
C[C@@]12CCC[C@H]3[C@H](N)Cc4c(n(c5cc(O)c(O)cc45)C(=O)C1)[C@H]32.Cl,34 mg/kg,
N[C@@H]1Cc2c3n(c4ccc(O)cc24)C(=O)C[C@@]2(CCc4ccccc4)CCC[C@@H]1[C@@H]32,> 40 mg/kg,
CC[C@@]12CCC[C@H]3[C@H](N)Cc4c(n(c5cccc(O)c45)C(=O)C1)[C@H]32.Cl,6 mg/kg,
N[C@@H]1Cc2c3n(c4ccccc24)C(=O)C[C@H]2CCC[C@@H]1[C@@H]32.O=C(O)/C=C/C(=O)O,32 mg/kg,
CCCC[C@@]12CCC[C@H]3[C@H](N)Cc4c(n(c5ccc(O)cc45)C(=O)C1)[C@H]32,12 mg/kg,
N[C@@H]1Cc2c3n(c4ccccc24)C(=O)C[C@H]2CCCC[C@@H]1[C@@H]32.O=C(O)/C=C/C(=O)O,80 mg/kg,
N[C@@H]1Cc2c3n(c4ccc(O)cc24)C(=O)C[C@H]2CCC[C@@H]1[C@@H]32,> 40 mg/kg,
CC[C@]12CCC[C@@H]3[C@H]1c1c(c4c(O)cccc4n1C(=O)C2)C[C@H]3C(=O)NN,> 40 mg/kg,
Cl.N[C@@H]1Cc2c3n(c4cccc(O)c24)C(=O)C[C@H]2CCC[C@@H]1[C@@H]32 (stereo in doubt; (+)-10),,5 mg/kg
Cl.N[C@@H]1Cc2c3n(c4cccc(O)c24)C(=O)C[C@H]2CCC[C@@H]1[C@@H]32 (stereo in doubt; 10),10 mg/kg,
CC[C@@]12CCC[C@H]3[C@H](N)Cc4c(n(c5cc(OC)c(OC)cc45)C(=O)C1)[C@H]32.Cl,34 mg/kg,
CC[C@]12CCC[C@@H]3[C@H]1c1c(c4cc(O)ccc4n1C(=O)C2)C[C@H]3C(=O)NCCN1CCCC1,> 40 mg/kg,
CC[C@@]12CCC[C@H]3CCc4c(n(c5ccccc45)C(=O)C1)[C@H]32,> 40 mg/kg,
CCC[C@@]12CCC[C@H]3[C@H](N)Cc4c(n(c5cc(O)c(O)cc45)C(=O)C1)[C@H]32.Cl,20 mg/kg,
C[C@@]12CCC[C@H]3[C@H](N)Cc4c(n(c5cccc(O)c45)C(=O)C1)[C@H]32.Cl,8 mg/kg,
CCC[C@@]12CCC[C@H]3[C@H](N)Cc4c(n(c5cccc(O)c45)C(=O)C1)[C@H]32.Cl,20 mg/kg,
C[C@@]12CCC[C@H]3[C@H](N)Cc4c(n(c5ccc(O)cc45)C(=O)C1)[C@H]32,> 40 mg/kg,
Cl.NCCc1cn(C(=O)CC2CCCCC2)c2ccccc12,48 mg/kg,

# From ChEMBL document CHEMBL1125387, “Synthesis and biological action of the aminotetrahydroisoquinocarbazoles and related compounds: a new class of compounds with antiarrhythmic activity” (1992)
